# Tests used:
# [1] = Cytotoxicity against human Raji cells assessed as cell viability at 10^-6 M; format: cell-based; conditions: read-out: Activity
# [2] = Cytotoxicity against human Raji cells assessed as cell viability at 10^-7 M; format: cell-based; conditions: read-out: Activity
# [3] = test system: Human gammaherpesvirus 4; experiment: Induction of EBV-early antigen expressed in human Raji cells at 10^-6 M after 48 hrs by immunofluorescence assay relative to control; format: organism-based; conditions: human gammaherpesvirus 4, raji, 1 µM
# How it was run: (§1)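 Raji B-lymphoblastoid cells (5 × 10^5/mL) in RPMI 1640 with 10% FBS, with 4 mM sodium n-butyrate as synergist and test compound at 10^-7 or 10^-6 M (final DMSO 0.4%). Incubated 48 h at 37 °C under 5% CO2. Smears were stained by indirect immunofluorescence using NPC patient serum and FITC anti-human IgG. At least 500 cells counted; % EA-positive recorded; n = 3, SEM.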
# [4] = test system: Human gammaherpesvirus 4; experiment: Induction of EBV-early antigen expressed in human Raji cells at 10^-7 M after 48 hrs by immunofluorescence assay relative to control; format: organism-based; conditions: human gammaherpesvirus 4, raji, 0.1 µM; how it was run: as §1
# [5] = test system: PC-3; experiment: Growth inhibition of human PC3 cells after 48 hrs by sulforhodamine B assay; format: functional; conditions: PC-3, 48 h
# How it was run: (§2)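 Yamori 39-line human cancer panel, NCI method with modifications. Cells plated in RPMI 1640 plus 5% FBS, attached overnight, then exposed 48 h to compound at 10^-8, 10^-7, 10^-6, 10^-5 and 10^-4 M. Sulforhodamine B staining read at 525 nm; % growth = 100[(T−T0)/(C−T0)] from duplicate-point averages, with T0 the time-zero absorbance. GI50 is the concentration giving 50.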
# [6] = test system: DU-145; experiment: Growth inhibition of human DU145 cells after 48 hrs by sulforhodamine B assay; format: functional; conditions: DU-145, 48 h; how it was run: as §2
# [7] = test system: MKN-74; experiment: Growth inhibition of human MKN74 cells after 48 hrs by sulforhodamine B assay; format: functional; conditions: MKN-74, 48 h; how it was run: as §2
# [8] = test system: MKN-28; experiment: Growth inhibition of human MKN28 cells after 48 hrs by sulforhodamine B assay; format: functional; conditions: MKN-28, 48 h; how it was run: as §2
# [9] = test system: MKN-45; experiment: Growth inhibition of human MKN45 cells after 48 hrs by sulforhodamine B assay; format: functional; conditions: MKN-45, 48 h; how it was run: as §2
# [10] = test system: MKN-7; experiment: Growth inhibition of human MKN7 cells after 48 hrs by sulforhodamine B assay; format: functional; conditions: MKN-7, 48 h; how it was run: as §2
# [11] = test system: St-4; experiment: Growth inhibition of human St-4 cells after 48 hrs by sulforhodamine B assay; format: functional; conditions: St-4, 48 h; how it was run: as §2
# [12] = Growth inhibition of human MKN1 cells after 48 hrs by sulforhodamine B assay; format: functional; conditions: MKN-1, 48 h; how it was run: as §2
# [13] = Growth inhibition of human RXF631L cells after 48 hrs by sulforhodamine B assay; format: functional; conditions: RXF 631, 48 h; how it was run: as §2
# [14] = test system: ACHN; experiment: Growth inhibition of human ACHN cells after 48 hrs by sulforhodamine B assay; format: functional; how it was run: as §2
# [15] = test system: OVCAR-8; experiment: Growth inhibition of human OVCAR8 cells after 48 hrs by sulforhodamine B assay; format: functional; conditions: OVCAR-8, 48 h; how it was run: as §2
# [16] = test system: SK-OV-3; experiment: Growth inhibition of human SKOV3 cells after 48 hrs by sulforhodamine B assay; format: functional; conditions: SK-OV-3, 48 h; how it was run: as §2
# [17] = test system: OVCAR-5; experiment: Growth inhibition of human OVCAR5 cells after 48 hrs by sulforhodamine B assay; format: functional; conditions: OVCAR-5, 48 h; how it was run: as §2
# [18] = test system: OVCAR-3; experiment: Growth inhibition of human OVCAR3 cells after 48 hrs by sulforhodamine B assay; format: functional; conditions: OVCAR-3, 48 h; how it was run: as §2
# [19] = test system: OVCAR-4; experiment: Growth inhibition of human OVCAR4 cells after 48 hrs by sulforhodamine B assay; format: functional; conditions: OVCAR-4, 48 h; how it was run: as §2
# [20] = test system: DMS-114; experiment: Growth inhibition of human DMS114 cells after 48 hrs by sulforhodamine B assay; format: functional; conditions: DMS-114, 48 h; how it was run: as §2
# [21] = test system: LOX IMVI; experiment: Growth inhibition of human LOXIMVI cells after 48 hrs by sulforhodamine B assay; format: functional; how it was run: as §2
# [22] = test system: A549; experiment: Growth inhibition of human A549 cells after 48 hrs by sulforhodamine B assay; format: functional; conditions: A549, 48 h; how it was run: as §2
# [23] = test system: DMS-273; experiment: Growth inhibition of human DMS273 cells after 48 hrs by sulforhodamine B assay; format: functional; conditions: DMS-273, 48 h; how it was run: as §2
# [24] = test system: NCI-H460; experiment: Growth inhibition of human NCI-H460 cells after 48 hrs by sulforhodamine B assay; format: functional; conditions: NCI-H460, 48 h; how it was run: as §2
# [25] = test system: NCI-H226; experiment: Growth inhibition of human NCI-H226 cells after 48 hrs by sulforhodamine B assay; format: functional; conditions: NCI-H226, 48 h; how it was run: as §2
# [26] = test system: NCI-H522; experiment: Growth inhibition of human NCI-H522 cells after 48 hrs by sulforhodamine B assay; format: functional; conditions: NCI-H522, 48 h; how it was run: as §2
# [27] = test system: HCT-116; experiment: Growth inhibition of human HCT116 cells after 48 hrs by sulforhodamine B assay; format: functional; conditions: HCT-116, 48 h; how it was run: as §2
# [28] = test system: NCI-H23; experiment: Growth inhibition of human NCI-H23 cells after 48 hrs by sulforhodamine B assay; format: functional; conditions: NCI-H23, 48 h; how it was run: as §2
# [29] = test system: HCT-15; experiment: Growth inhibition of human HCT15 cells after 48 hrs by sulforhodamine B assay; format: functional; conditions: HCT-15, 48 h; how it was run: as §2
# [30] = test system: KM12; experiment: Growth inhibition of human KM12 cells after 48 hrs by sulforhodamine B assay; format: functional; conditions: KM12, 48 h; how it was run: as §2
# [31] = test system: HT-29; experiment: Growth inhibition of human HT-29 cells after 48 hrs by sulforhodamine B assay; format: functional; conditions: HT-29, 48 h; how it was run: as §2
# [32] = test system: SNB-78; experiment: Growth inhibition of human SNB78 cells after 48 hrs by sulforhodamine B assay; format: functional; conditions: SNB-78, 48 h; how it was run: as §2
# [33] = Growth inhibition of human HCC2998 cells after 48 hrs by sulforhodamine B assay; format: functional; conditions: HCC 2998, 48 h; how it was run: as §2
# [34] = test system: SF-539; experiment: Growth inhibition of human SF539 cells after 48 hrs by sulforhodamine B assay; format: functional; conditions: SF-539, 48 h; how it was run: as §2
# [35] = test system: SNB-75; experiment: Growth inhibition of human SNB75 cells after 48 hrs by sulforhodamine B assay; format: functional; conditions: SNB-75, 48 h; how it was run: as §2
# [36] = test system: SF-295; experiment: Growth inhibition of human SF295 cells after 48 hrs by sulforhodamine B assay; format: functional; conditions: SF-295, 48 h; how it was run: as §2
# [37] = test system: U-251; experiment: Growth inhibition of human U251 cells after 48 hrs by sulforhodamine B assay; format: functional; conditions: U-251, 48 h; how it was run: as §2
# [38] = test system: SF-268; experiment: Growth inhibition of human SF268 cells after 48 hrs by sulforhodamine B assay; format: functional; conditions: SF-268, 48 h; how it was run: as §2
# [39] = test system: MCF7; experiment: Growth inhibition of human MCF7 cells after 48 hrs by sulforhodamine B assay; format: functional; conditions: MCF7, 48 h; how it was run: as §2
# [40] = test system: MDA-MB-231; experiment: Growth inhibition of human MDA-MB-231 cells after 48 hrs by sulforhodamine B assay; format: functional; conditions: MDA-MB-231, 48 h; how it was run: as §2
# [41] = Growth inhibition of human BSY1 cells after 48 hrs by sulforhodamine B assay; format: functional; conditions: BSY-1, 48 h; how it was run: as §2
# [42] = Growth inhibition of human HBC5 cells after 48 hrs by sulforhodamine B assay; format: functional; conditions: HBC5, 48 h; how it was run: as §2
# [43] = Growth inhibition of human HBC4 cells after 48 hrs by sulforhodamine B assay; format: functional; conditions: HBC4, 48 h; how it was run: as §2
# [44] = Octanol-water partition coefficient, log P of the compound by HPLC analysis; format: physicochemical
# How it was run: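 log P was estimated from HPLC retention, with column dead time measured using unretained formamide.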
# [45] = target: T1, Protein kinase C delta type (Homo sapiens, UniProt Q05655); experiment: Inhibition of [3H]PDBu binding to PKCdelta-C1A domain peptide (unknown origin)
# How it was run: (§3)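 Competitive [3H]PDBu binding used 14 or 40 nM PKCδ C1 peptide and 20 nM [3H]PDBu (19.6 Ci/mmol), in 50 mM Tris-maleate (pH 7.4 at 4 °C) with 50 µg/mL phosphatidylserine, 3 mg/mL bovine γ-globulin and varied inhibitor concentrations. IC50 was taken as 50% inhibition of specific binding. Ki was derived by the Sharkey–Blumberg method.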
# [46] = target: T1, Protein kinase C delta type; experiment: Inhibition of [3H]PDBu binding to PKCdelta-C1B domain peptide (unknown origin); how it was run: as §3
# T1 sequence (Q05655 whole entry, the tested form may be a part): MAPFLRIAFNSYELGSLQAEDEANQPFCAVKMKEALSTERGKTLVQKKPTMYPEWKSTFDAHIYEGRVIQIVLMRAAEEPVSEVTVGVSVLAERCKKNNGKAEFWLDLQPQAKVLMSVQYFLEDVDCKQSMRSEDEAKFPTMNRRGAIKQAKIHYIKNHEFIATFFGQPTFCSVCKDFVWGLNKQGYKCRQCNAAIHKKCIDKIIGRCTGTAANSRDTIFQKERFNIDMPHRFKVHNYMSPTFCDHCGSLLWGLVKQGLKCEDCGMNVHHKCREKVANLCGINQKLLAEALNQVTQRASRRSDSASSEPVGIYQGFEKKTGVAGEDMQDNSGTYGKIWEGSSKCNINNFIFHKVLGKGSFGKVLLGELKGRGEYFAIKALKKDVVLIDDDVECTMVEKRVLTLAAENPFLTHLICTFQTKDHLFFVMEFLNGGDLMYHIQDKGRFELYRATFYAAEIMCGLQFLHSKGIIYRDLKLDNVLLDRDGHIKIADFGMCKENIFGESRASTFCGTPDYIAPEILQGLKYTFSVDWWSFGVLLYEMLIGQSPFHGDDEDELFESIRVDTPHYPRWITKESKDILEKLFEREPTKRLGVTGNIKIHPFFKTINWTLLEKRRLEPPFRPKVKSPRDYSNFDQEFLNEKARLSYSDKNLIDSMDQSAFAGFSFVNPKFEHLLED
smiles,measurement,setting,value
CC(=O)Nc1ccc(CCCC[C@@H]2C[C@@H]3C[C@@]4(O[C@H](CCC4(C)C)CC(=O)O[C@@H](CO)CC(=O)O3)O2)cc1O,viability at 1 µM,[1],60%
same,viability at 0.1 µM,[2],60%
same,Activity,[3],2.4%
same,Activity,[4],2.4%
same,GI50,[5],20.9 µM
same,GI50,[6],29.5 µM
same,GI50,[7],33.1 µM
same,GI50,[8],2.57 µM
same,GI50,[9],28.8 µM
same,GI50,[10],30.2 µM
same,GI50,[11],2.14 µM
same,GI50,[12],34.7 µM
same,GI50,[13],28.8 µM
same,GI50,[14],26.3 µM
same,GI50,[15],44.7 µM
same,GI50,[16],34.7 µM
same,GI50,[17],20.4 µM
same,GI50,[18],23.4 µM
same,GI50,[19],37.2 µM
same,GI50,[20],20.9 µM
same,GI50,[21],12.9 µM
same,GI50,[22],15.1 µM
same,GI50,[23],0.933 µM
same,GI50,[24],20.4 µM
same,GI50,[25],26.9 µM
same,GI50,[26],25.7 µM
same,GI50,[27],31.6 µM
same,GI50,[28],33.9 µM
same,GI50,[29],33.9 µM
same,GI50,[30],31.6 µM
same,GI50,[31],19.5 µM
same,GI50,[32],51.3 µM
same,GI50,[33],13.8 µM
same,GI50,[34],30.2 µM
same,GI50,[35],41.7 µM
same,GI50,[36],13.2 µM
same,GI50,[37],26.9 µM
same,GI50,[38],43.7 µM
same,GI50,[39],40.7 µM
same,GI50,[40],16.6 µM
same,GI50,[41],26.3 µM
same,GI50,[42],46.8 µM
same,GI50,[43],2.45 µM
same,logP,[44],2.7
same,Ki,[45],0.29 µM
same,Ki,[46],0.036 µM
COc1cccc(CCCC[C@@H]2C[C@@H]3C[C@@]4(O[C@H](CCC4(C)C)CC(=O)O[C@@H](CO)CC(=O)O3)O2)c1,viability at 1 µM,[1],60%
same,viability at 0.1 µM,[2],60%
same,Activity,[3],5.2%
same,Activity,[4],2.6%
same,GI50,[5],12 µM
same,GI50,[6],13.8 µM
same,GI50,[7],15.8 µM
same,GI50,[8],15.1 µM
same,GI50,[9],9.55 µM
same,GI50,[10],19.1 µM
same,GI50,[11],2.51 µM
same,GI50,[12],11.5 µM
same,GI50,[13],13.8 µM
same,GI50,[14],11.5 µM
same,GI50,[15],17 µM
same,GI50,[16],16.2 µM
same,GI50,[17],13.5 µM
same,GI50,[18],12.6 µM
same,GI50,[19],15.8 µM
same,GI50,[20],11 µM
same,GI50,[21],11 µM
same,GI50,[22],4.9 µM
same,GI50,[23],11 µM
same,GI50,[24],2.57 µM
same,GI50,[25],11.7 µM
same,GI50,[26],11.5 µM
same,GI50,[27],13.5 µM
same,GI50,[28],13.5 µM
same,GI50,[29],18.2 µM
same,GI50,[30],13.8 µM
same,GI50,[31],11.2 µM
same,GI50,[32],17.4 µM
same,GI50,[33],7.94 µM
same,GI50,[34],10 µM
same,GI50,[35],14.5 µM
same,GI50,[36],10.2 µM
same,GI50,[37],17 µM
same,GI50,[38],14.1 µM
same,GI50,[39],16.2 µM
same,GI50,[40],6.61 µM
same,GI50,[41],13.8 µM
same,GI50,[42],18.6 µM
same,GI50,[43],1.7 µM
same,logP,[44],4.4
same,Ki,[45],0.33 µM
same,Ki,[46],0.0097 µM

# Source: ChEMBL document CHEMBL2380295, “Structure-activity studies on the side chain of a simplified analog of aplysiatoxin (aplog-1) with anti-proliferative activity” (Bioorg Med Chem, 2013)
